Measured values reported in publication PMC2764840 (Nature immunology, 2009).

Legend:
[1] = test system: AND TCRtg DP thymocytes (AND.Rag1^−/−H-2^d); experiment: CD69 upregulation assay, AND thymocytes; assay type: cell-based, mouse; conditions: I-E^k-Ig dimers + anti-CD28, overnight
Procedure, shortened: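 Plates coated overnight at 4°C in PBS with 1 µg/well self-peptide-loaded I-E^k-Ig dimer (S2-cell-expressed, Protein A-purified; loaded 72 h at 37°C in 0.2 M citrate–PO₄ pH 5.0, then neutralized with 1 M pH 9.0) plus 10 µg/well anti-CD28. Thymocytes (1 × 10⁶/well) cultured overnight at 37°C in IMDM/10% FCS/2-ME; CD69 by flow cytometry. Two independent experiments.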

[2] = test system: AND TCRtg CD4^+ peripheral T cells; experiment: Co-agonist assay; assay type: cell-based, mouse; conditions: I-E^k-Ig dimers
Procedure, shortened: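 I-E^k-Ig dimers co-loaded with MCC and test or Hb control peptide at ratios of 1:10 to 1:1,000 (pH 5.0 citrate–PO₄, 37°C, 72 h), coated at 1 µg/well in triplicate. One to 2 × 10⁶ purified splenic AND CD4⁺ T cells (H-2^b) were added per well and cultured three days. ³H-TdR was pulsed for the final 18–24 h. Values are mean ± s.d. of triplicates.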

[3] = test system: AND TCRtg DP thymocytes; experiment: Thymic reaggregate culture, positive selection of AND; assay type: cell-based, mouse; conditions: ANV41.2 I-E^k cells, 96 hours
Procedure, shortened: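 DP thymocytes from newborn (3–14 d) AND.Rag1⁻/⁻H-2^d mice, CD8-bead purified (1 × 10⁶), were pelleted with 5 × 10⁵ untreated ANV41.2 I-E^k cells as standing drops on transwells. Peptide was added to the lower well in I-20 plus medium (Hb control 30 µM). Cultures ran 96 h at 37°C, then CD4/CD8 flow for %CD4SP. Mean ± s.e.m. of 5 experiments; Mann-Whitney.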

[4] = test system: AND TCRtg CD4^+ T cells in B6.K.Rag1^−/− mice; experiment: Homeostatic proliferation assay; assay type: in vivo, mouse; conditions: 0.5 mg i.p. on days -1 and +1; CFSE, flow cytometry
Procedure, shortened: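 Splenic AND CD4⁺ T cells were labeled with 5 µM CFSE, and 10⁶ cells/mouse were given retro-orbitally on day 0 to B6.K.Rag1⁻/⁻ recipients. Recipients received peptide i.p. (0.5 mg; also 0.1 mg) or Hb₆₄₋₇₆ control on days −1 and +1. After four days, inguinal and axillary nodes were pooled and CD4, Vα11 and CFSE analyzed by flow cytometry; totals counted. n = 8 mice/group over five experiments; Mann-Whitney.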

GKKVITAFNEGLK [Hb]
CD69 upregulation (in words) [1]: did not upregulate CD69
stimulation of AND T cells (in words) ([2]; MCC:peptide 1:20): stimulatory
stimulation of AND T cells (in words) ([2]; MCC:peptide 1:1,000): non-stimulatory
positive selection of AND CD4SP cells (in words) [3]: did not positively select AND TCRtg T cells in thymic reaggregate culture
homeostatic proliferation of AND TCRtg T cells (in words) [4]: proliferation of the AND TCRtg T cells
